Screening results: PubChem BioAssay, Sanford-Burnham Center for Chemical Genomics
This is a sample that favours compounds with a hit; in the whole collection about 1.9% have one here.
Scp1 inh – inhibitors of human Scp-1 phosphatase. Q9GZU7. Recombinant Scp1, phosphopeptide, malachite green phosphate absorbance. inhibition, % at 20 µM. hit rate 0.88% among 340,000;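 active = inhibition above about 50% at 20 µM, limit read from the data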;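 also: plate controls were DMSO wells with enzyme for no effect and wells lacking enzyme for full effect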
Target sequence (Q9GZU7 76-261 limits assumed): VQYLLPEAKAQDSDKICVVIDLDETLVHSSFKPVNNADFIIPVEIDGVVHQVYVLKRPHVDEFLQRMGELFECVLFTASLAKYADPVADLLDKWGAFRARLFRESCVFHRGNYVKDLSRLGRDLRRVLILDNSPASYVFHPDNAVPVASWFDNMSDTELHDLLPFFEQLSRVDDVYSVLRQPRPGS
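Test system: SCP-1 phosphatase catalytic domain, residues 76-261; measured by: colorimetric phosphate reagent with accelerator and stabiliser, absorbance at 630 nm; timing: enzyme reaction 45 min at room temperature, colour 5 min, stabilisation 30 min; also added: Phosphorylated 17-residue peptide substrate; compound dosing: one concentration, 20 µM, with 1.0% DMSO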
DNMT1 inh – DNMT1 (human) enzyme inhibition; P26358; DNMT1 molecular beacon, Hinp1I cleavage, fluorescence; inhibition (reported as % activation of signal), % at 10 µM; hit rate 0.83% among 360,000; in the data active = inhibition above about 50%
LMPTP inh – LMPTP (human) inhibition | P24666 | inhibition, % at 20 µM | hit rate 0.22% among 360,000 | recombinant LMPTP-A, OMFP fluorogenic substrate, fluorescence intensity;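 active = compounds that cut the enzyme signal by at least half of the control window in the single-dose screen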;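 also: plate controls were DMSO wells with enzyme plus substrate for no effect and substrate without enzyme for full effect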
Target sequence (P24666 whole entry, looked up): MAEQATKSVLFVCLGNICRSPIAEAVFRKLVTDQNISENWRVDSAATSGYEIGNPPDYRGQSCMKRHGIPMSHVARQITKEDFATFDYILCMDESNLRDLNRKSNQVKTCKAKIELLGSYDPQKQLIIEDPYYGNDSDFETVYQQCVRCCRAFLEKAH
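Test system – LMPTP-A phosphatase enzyme · Quantity – 0.625 nM LMPTP-A final · Reagent – OMFP substrate, 400 µM final · Dosing – one test concentration per compound, 20 µM, with 3% DMSO overall · Timing – 50 min enzyme reaction at room temperature, protected from light · Detection – fluorescence intensity · Controls – substrate-only low control, DMSO enzyme-plus-substrate high control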
UBC9 SUMO inh – inhibitors of human SUMOylation (UBC9) | P63279 | HTRF SUMOylation assay, SAE1/SAE2 + UBC9, in vitro | inhibition, % at 35 µM | hit rate 0.36% among 290,000; in the data active = inhibition above about 50%, passing the limit was not always enough
Target sequence (P63279 whole entry, looked up): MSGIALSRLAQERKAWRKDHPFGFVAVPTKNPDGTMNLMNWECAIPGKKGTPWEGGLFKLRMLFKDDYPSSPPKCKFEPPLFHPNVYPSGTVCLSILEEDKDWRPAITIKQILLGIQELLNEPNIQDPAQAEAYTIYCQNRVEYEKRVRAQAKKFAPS
STEP inh – blocks human striatal-enriched tyrosine phosphatase; P54829; recombinant STEP, OMFP fluorogenic substrate, fluorescence; inhibition, % at 20 µM; hit rate 0.25% among 360,000;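 active = inhibition at 20 µM, scaled per plate between control wells, above about 37%, limit read from the data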;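 also: 0% = DMSO with enzyme and substrate and 100% = substrate only without enzyme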
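Test system: STEP tyrosine phosphatase / Reagent: OMFP at 25 µM / Doses: 20 µM, 1% DMSO / Read-out: percent inhibition scaled to no-enzyme and uninhibited-enzyme controls, plate-pattern corrected / Detection: FITC-channel fluorescence of OMFP product / Medium: Bis-Tris buffer pH 6.0, 2.5 mM DTT, 0.005% Tween 20 / Schedule: 20 min at room temperature, dark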
SUMO1 PPI mod – modulators of human SUMO1-mediated protein-protein interactions. AID 602429. inhibition, % at 20 µM. hit rate 0.33% among 360,000. SUMO1 binding to a labelled peptide, TR-FRET, 1 h; in the data active = inhibition above about 37%
Target sequence (P63165 whole entry, looked up): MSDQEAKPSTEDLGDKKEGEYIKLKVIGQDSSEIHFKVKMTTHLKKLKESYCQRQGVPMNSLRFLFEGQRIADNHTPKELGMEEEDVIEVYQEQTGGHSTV
Beacon interf DR – beacon fluorescence artifact, dose response counter-screen | shares compounds with DNMT1 inh | molecular beacon fluorescence, spectral interference counter-screen | IC50, µM | 200 tested, under 10 active | AID 602382; call rule not given here
DNMT1 inh conf – confirmation of human DNMT1 inhibitors. shares compounds with DNMT1 inh. DNMT1 molecular beacon HinP1I cleavage, fluorescence. AID 602385. inhibition, % at 10 µM. hit rate 8% among 2,300;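 active = average inhibition of at least 30% in the single-concentration confirmation test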
DNMT1 interf – beacon fluorescence artifact counter-screen; shares compounds with DNMT1 inh; DNMT1 molecular beacon spectral interference counterscreen, fluorescence 485/520; activation (fluorescence interference), % at 10 µM; hit rate 1% among 2,300; AID 602387;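 active = activation of at least 30% at 10 µM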;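 also: DNMT1 catalytic domain with a HinP1I cleavage step and a FAM/dabcyl DNA beacon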
* = called active by the depositor.

Results for NC(=O)CC(NC(=O)Cc1ccc(Br)cc1)c1ccc(NCCc2ccc(F)cc2)c([N+](=O)[O-])c1 (stereo not drawn) ?
Scp1 inh: 0.6; DNMT1 inh: 53.1*; LMPTP inh: 1.6; UBC9 SUMO inh: 44.7; STEP inh: 2.4; SUMO1 PPI mod: -9.8; DNMT1 inh conf: 1.7; DNMT1 interf: 0.0

Results for Cc1ccc(CN2C(=O)CCC2C(=O)NCc2ccc3c(c2)OCO3)cc1 (stereo not drawn) ?
Scp1 inh: -5.2; DNMT1 inh: 90.7*; LMPTP inh: 0.9; UBC9 SUMO inh: 11.1; STEP inh: -3.3; SUMO1 PPI mod: 1.1; DNMT1 inh conf: -0.5; DNMT1 interf: 3.8

What do the screens show for `Cc1cc(-c2ccco2)c(C#N)c2nc3ccccc3n12`?
Scp1 inh: 65.8*; DNMT1 inh: 69.3*; LMPTP inh: 72.5*; UBC9 SUMO inh: 31.6; STEP inh: 24.9; SUMO1 PPI mod: 29.8; DNMT1 inh conf: 4.9; DNMT1 interf: 9.0

Results for C[C@H](NC(=O)c1ccccc1)C(=O)OCC(=O)Nc1ccc(Cl)cn1 ?
DNMT1 inh: 5.0; LMPTP inh: -2.5; STEP inh: 0.0; SUMO1 PPI mod: 6.7

Results for N#C/C(=C\c1ccc(-c2ccc([N+](=O)[O-])cc2)o1)C(=O)Nc1nc(-c2cccs2)cs1 ?
Scp1 inh: 4.5; DNMT1 inh: 94.6*; LMPTP inh: 6.1; STEP inh: 2.5; SUMO1 PPI mod: -23.7; DNMT1 inh conf: 2.7; DNMT1 interf: -3.6

How did COc1cccc2cc(C(=O)Nc3cc(Cl)ccc3N3CCOCC3)c(=O)oc12 do in these assays?
Scp1 inh: -5.7; DNMT1 inh: 54.7*; LMPTP inh: 0.5; UBC9 SUMO inh: 12.1; STEP inh: 2.8; SUMO1 PPI mod: 1.7; DNMT1 inh conf: 2.6; DNMT1 interf: 4.6

Results for COC(=O)C1CCN(C(=O)CSc2nc3nc(C)cc(C)n3n2)CC1 ?
Scp1 inh: -1.2; DNMT1 inh: 63.3*; LMPTP inh: -0.4; STEP inh: -1.4; SUMO1 PPI mod: -5.6; DNMT1 inh conf: 0.8; DNMT1 interf: 1.9

What do the screens show for `N#Cc1c(N)nc2c(c1N)CC(CCl)O2` (stereo not drawn)?
Scp1 inh: -4.9; DNMT1 inh: 93.2*; LMPTP inh: 4.4; UBC9 SUMO inh: 11.3; STEP inh: -1.3; SUMO1 PPI mod: 12.5; DNMT1 inh conf: 4.4; DNMT1 interf: 5.2

How did CCc1nc(N=Nc2c(O)[nH]c3ccccc23)c2c3c(sc2n1)CCC3 do in these assays?
Scp1 inh: 4.5; DNMT1 inh: 64.4*; LMPTP inh: -0.2; UBC9 SUMO inh: 2.5; STEP inh: 1.2; SUMO1 PPI mod: -3.3; DNMT1 inh conf: 1.9; DNMT1 interf: -3.7

Results for C[N+]1(C2CCC3CCC2C3O)CCCC1 (stereo not drawn) ?
Scp1 inh: 5.5; DNMT1 inh: 4.1; LMPTP inh: -1.7; UBC9 SUMO inh: -4.3; STEP inh: -2.1; SUMO1 PPI mod: 5.9

Results for Cc1cccn2c(CN3CCNC(=O)CC3)c(C(=O)N(C)CCc3ccccc3)nc12 ?
Scp1 inh: -6.2; DNMT1 inh: -1.2; LMPTP inh: -0.8; UBC9 SUMO inh: -0.2; STEP inh: -2.7; SUMO1 PPI mod: 2.5

What do the screens show for `Cc1cc(-c2nnc3n2N=C(c2ccc(-c4ccccc4)cc2)CS3)n[nH]1`?
Scp1 inh: 8.8; DNMT1 inh: -7.3; LMPTP inh: 16.9; UBC9 SUMO inh: 20.2; STEP inh: 5.8; SUMO1 PPI mod: -17.2

What do the screens show for `CCC1CCc2sc(C(=O)NNC(=O)c3ccncc3)cc2C1` (stereo not drawn)?
Scp1 inh: -3.8; DNMT1 inh: 88.2*; LMPTP inh: 0.3; STEP inh: -1.0; SUMO1 PPI mod: 4.0; DNMT1 inh conf: 5.4; DNMT1 interf: 6.2

What do the screens show for `CC1(C)CC(=O)C2=C(C1)NC(=O)CC2`?
DNMT1 inh: 17.8; LMPTP inh: -2.3; STEP inh: -2.2; SUMO1 PPI mod: 19.0

How did CC(C)NC(=O)N(C)C[C@H]1Oc2ccc(NS(=O)(=O)c3ccc(F)cc3)cc2C(=O)N([C@H](C)CO)C[C@@H]1C do in these assays?
Scp1 inh: 4.0; DNMT1 inh: 1.2; LMPTP inh: -1.5; STEP inh: -0.7; SUMO1 PPI mod: 2.0

How did CCOc1cc(/C=C(\C#N)C(=O)Nc2cccc(C(=O)O)c2)ccc1OCc1ccc(Br)cc1 do in these assays?
Scp1 inh: 34.5; DNMT1 inh: 89.0*; LMPTP inh: -1.6; UBC9 SUMO inh: 61.5*; STEP inh: 95.9*; SUMO1 PPI mod: 82.0*; Beacon interf DR: >99; DNMT1 inh conf: 104.2*; DNMT1 interf: -1.4

How did N#Cc1ccc(NC(=O)COC(=O)CCc2nc3ccccc3c(=O)[nH]2)cc1 do in these assays?
Scp1 inh: -5.2; DNMT1 inh: 3.1; LMPTP inh: 0.9; UBC9 SUMO inh: 12.5; STEP inh: -0.9; SUMO1 PPI mod: -0.5

How did CN(CC(=O)Nc1ccccc1Cl)C(=O)CN1C(=O)C2CC=CCC2C1=O (stereo not drawn) do in these assays?
Scp1 inh: 2.8; DNMT1 inh: 0.6; LMPTP inh: -0.9; STEP inh: -1.8; SUMO1 PPI mod: 1.6

How did COC(=O)CC1C(=O)NCCN1C(=O)c1oc2c(C)c(C)ccc2c1C (stereo not drawn) do in these assays?
DNMT1 inh: 9.6; LMPTP inh: -2.2; STEP inh: 1.7; SUMO1 PPI mod: 4.9

How did Cn1ccsc1=NC(=O)c1cc(S(=O)(=O)N2CCOCC2)ccc1F do in these assays?
Scp1 inh: -7.6; DNMT1 inh: 2.9; LMPTP inh: -2.1; STEP inh: -0.2; SUMO1 PPI mod: 5.4

Results for COc1ccc(CCNc2ccc(C(CC(N)=O)NC(=O)Cc3ccc(Br)cc3)cc2[N+](=O)[O-])cc1 (stereo not drawn) ?
Scp1 inh: -5.8; DNMT1 inh: 55.5*; LMPTP inh: 1.0; UBC9 SUMO inh: 48.0; STEP inh: 4.9; SUMO1 PPI mod: -9.1; DNMT1 inh conf: -0.7; DNMT1 interf: -4.3
